Source: ChEMBL document CHEMBL1131071, “Design and synthesis of brefeldin A sulfide derivatives as prodrug candidates with enhanced aqueous solubilities” (1998)

Legend:
Type in all cases: functional
Details in all cases: Homo sapiens
SF-539 = experiment: Cytotoxicity against CNS SF-539 cancer cell cultures.
How it was run: (§1)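 Human cancer cell lines from a panel of about 55, incubated with compound for 72 h (3-day incubation). Values are single determinations or, where given with population standard deviation, two determinations.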

DU-145 = experiment: Cytotoxicity against prostate DU-145 cancer cell cultures.; how it was run: as §1
HOP-62 = experiment: Cytotoxicity against lung HOP-62 cancer cell cultures.; how it was run: as §1
HCT-116 = experiment: Cytotoxicity against colon HCT116 cancer cell cultures.; how it was run: as §1
OVCAR-3 = experiment: Cytotoxicity against ovarian OVCAR-3 cancer cell cultures.; how it was run: as §1
SN12C = experiment: Cytotoxicity against renal SN12C cancer cell cultures.; how it was run: as §1
UACC-62 = experiment: Cytotoxicity against melanoma UACC-62 cancer cell cultures.; how it was run: as §1
MDA-MB-435 = experiment: Cytotoxicity against breast MDA-MB-435 cancer cell cultures.; how it was run: as §1

| SMILES | GI50 (SF-539) [µM] | GI50 (DU-145) [µM] | GI50 (HOP-62) [µM] | GI50 (HCT-116) [µM] | GI50 (OVCAR-3) [µM] | GI50 (SN12C) [µM] | GI50 (UACC-62) [µM] | GI50 (MDA-MB-435) [µM] |
| --- | --- | --- | --- | --- | --- | --- | --- | --- |
| C[C@H]1CCC/C=C/[C@@H]2C[C@H](O)C[C@H]2[C@H](O)[C@H](SCC(=O)O)CC(=O)O1 | 34 | 38 | 30 | 23 | 30 | 39 | 33 | 42 |
| COC(=O)CS[C@@H]1CC(=O)O[C@@H](C)CCC/C=C/[C@@H]2C[C@H](O)C[C@H]2[C@@H]1O | 24 | 30 | 28 | 19 | 27 | 32 | 6.8 | 30 |
| COC(=O)CS(=O)(=O)[C@@H]1CC(=O)O[C@@H](C)CCC/C=C/[C@@H]2C[C@H](O)C[C@H]2[C@@H]1O |  | 6 | 5.1 | 3.7 | 3.2 | 3.3 | 5 | 5.5 |
| COc1ccc(S[C@@H]2CC(=O)O[C@@H](C)CCC/C=C/[C@@H]3C[C@H](O)C[C@H]3[C@@H]2O)cc1 | 26 | 36 | 24 | 33 | 22 | 30 | 29 | 19 |
| C[C@H]1CCC/C=C/[C@@H]2C[C@H](O)C[C@H]2[C@H](O)[C@H](SCC(O)CO)CC(=O)O1 (stereo not given in full) | 32 | 18 | 33 | 36 | 22 | 34 | 16 | 36 |
| C[C@H]1CCC/C=C/[C@@H]2C[C@H](OC(=O)CCCC(=O)O)C[C@H]2[C@H](O)/C=C/C(=O)O1 | 22 | 30 | 33 | 21 | 20 | 32 |  | 11 |
| C[C@H]1CCC/C=C/[C@@H]2C[C@H](OC(=O)CCC(=O)O)C[C@H]2[C@H](O)/C=C/C(=O)O1 |  | 6.8 | 3.4 | 17 | 3.3 |  | 1.9 |  |
| C[C@H]1CCC/C=C/[C@@H]2C[C@H](O)C[C@H]2[C@H](O)C(O)C(O)C(=O)O1 (stereo not given in full) | 0.68 | 6.7 | 5 | 3.4 | 2.4 | 2.7 | 1.6 | 3.8 |
| C[C@H]1CCC/C=C/[C@@H]2C[C@H](OC(=O)CCC(=O)O)C[C@H]2[C@H](OC(=O)CCC(=O)O)/C=C/C(=O)O1 | > 100 | > 100 | > 100 | > 100 | > 100 | > 100 | > 100 | > 100 |
| C[C@H]1CCC/C=C/[C@@H]2C[C@H](O)C[C@H]2[C@H](O)[C@H](SCCN)CC(=O)O1 | 4.9 |  | 3.9 | 3.5 | 2.2 |  | 2.7 | 3.3 |
| C[C@H]1CCC/C=C/[C@@H]2C[C@H](O)C[C@H]2[C@H](O)[C@H](Sc2ccc(O)cc2)CC(=O)O1 | 5.1 | 6.3 | 3.2 | 2.5 | 2.4 | 4.4 | 4.8 | 3.3 |
| C[C@H]1CCC/C=C/[C@@H]2C[C@H](O)C[C@H]2[C@H](O)[C@H]([S+]([O-])CCN)CC(=O)O1 (stereo not given in full) | 0.02 | 0.17 | 0.15 | 0.086 | 0.082 | 0.12 | 0.021 | 0.055 |
| C[C@H]1CCC/C=C/[C@@H]2C[C@H](O)C[C@H]2[C@H](O)[C@H]([S+]([O-])CCO)CC(=O)O1 (stereo not given in full) | 0.058 | 0.26 | 0.29 | 0.21 | 0.19 | 0.65 | 0.064 | 0.09 |
| C[C@H]1CCC/C=C/[C@@H]2C[C@H](O)C[C@H]2[C@H](O)[C@H](SCCN(C)C)CC(=O)O1 | 0.39 | 2.4 | 0.54 | 0.75 | 0.54 | 1.4 | 0.43 | 0.5 |
| C[C@H]1CCC/C=C/[C@@H]2C[C@H](O)C[C@H]2[C@H](O)[C@H]([S+]([O-])c2ccc(O)cc2)CC(=O)O1 (stereo not given in full) | 0.017 | 0.118 | 0.088 | 0.026 | 0.025 | 0.05 | 0.03 | 0.042 |
| C[C@H]1CCC/C=C/[C@@H]2C[C@H](O)C[C@H]2[C@H](O)[C@H]([S+]([O-])CC(N)C(=O)O)CC(=O)O1 (stereo not given in full) | 0.039 | 0.43 | 0.7 | 0.089 | 0.05 | 0.16 | 0.038 | 0.05 |
| C[C@H]1CCC/C=C/[C@@H]2C[C@H](O)C[C@H]2[C@H](O)[C@H]([S+]([O-])CCN(C)C)CC(=O)O1 (stereo not given in full) | 0.3 | 0.48 | 0.35 | 0.28 | 0.14 | 0.15 | 0.071 | 0.41 |
| C[C@H]1CCC/C=C/[C@@H]2C[C@H](OC(=O)CCCC(=O)O)C[C@H]2[C@H](OC(=O)CCCC(=O)O)/C=C/C(=O)O1 | > 100 | > 100 | > 100 | > 100 | > 100 | > 100 | > 100 | > 100 |
| C[C@H]1CCC/C=C/[C@@H]2C[C@H](O)C[C@H]2[C@H](O)[C@H](SCCO)CC(=O)O1 | 23 | 30 | 34 | 19 | 27 | 33 | 40 | 34 |
